Assay results from ChEMBL document CHEMBL3228034, “Cardenolide analogues. 9. Synthesis and biological activity of 17beta-carbomethoxyethylene and 17beta-cyanoethylene 14alpha-H steroids” (J Med Chem, 1979).
The source made the active and inactive calls.

Assays:
Cavia porcellus [1] = species: Cavia porcellus; test: Induction of positive inotropic activity in guinea pig atrium assessed as atrial contractility up to 10^-4 M; type: functional, tissue-based; conditions: Cardiac atrium
Outline: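 Left auricle from guinea pig in Krebs-Henseleit solution, 32 °C, gassed with O2 containing 5% CO2, resting tension about 1 g. Paced by rectangular pulses (10 ms, 100/min) at 20% above threshold voltage. Change in isometric contraction calculated relative to control atria.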

Cavia porcellus [2] = species: Cavia porcellus; test: Inhibition of Na+/K+ ATPase-mediated phosphohydrolase activity in guinea pig myocardium up to 10^-4 M after 30 mins; type: tissue-based
Outline: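 Crude membrane preparation from guinea pig myocardium, holding both (Na+,K+)ATPase and Mg2+-ATPase. Incubated 37 °C, 30 min; substrate consumption under 15% without drug. Activity measured as inorganic phosphate liberated per mg protein per hour. Na+,K+ component taken as total minus Mg2+-ATPase activity, the latter measured without Na+ and K+. Drug range 10^-8–10^-4 M, duplicates.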

| SMILES | inhibition (Cavia porcellus [2]) | Activity (Cavia porcellus [1]) |
| --- | --- | --- |
| COC(=O)/C=C/[C@H]1CC[C@H]2[C@@H]3CC[C@@H]4C[C@@H](O)CC[C@]4(C)[C@H]3CC[C@]12C | inactive | inactive |
| C[C@]12CC[C@@H](O)C[C@H]1CC[C@@H]1[C@@H]2CC[C@]2(C)[C@@H](/C=C/C#N)CC[C@@H]12 | inactive | inactive |
| C[C@]12CC[C@@H](O)C[C@H]1CC[C@@H]1[C@@H]2CC[C@]2(C)[C@@H](/C=C\C#N)CC[C@@H]12 | inactive | inactive |
| C[C@]12CC[C@H](O)C[C@@H]1CC[C@@H]1[C@@H]2CC[C@]2(C)[C@@H](/C=C\C#N)CC[C@@H]12 | inactive | inactive |
| COC(=O)/C=C/[C@H]1CC[C@H]2[C@@H]3CC[C@@H]4C[C@H](O)CC[C@]4(C)[C@H]3CC[C@]12C | inactive | inactive |
| COC(=O)/C=C/[C@H]1CC[C@H]2[C@@H]3CCC4=C[C@@H](O)CC[C@]4(C)[C@H]3CC[C@]12C | inactive | inactive |
| C[C@]12CC[C@H](O)C[C@@H]1CC[C@@H]1[C@@H]2CC[C@]2(C)[C@@H](/C=C/C#N)CC[C@@H]12 | inactive | inactive |
| C[C@]12CC[C@H](O)C[C@H]1CC[C@@H]1[C@@H]2CC[C@]2(C)[C@@H](/C=C\C#N)CC[C@@H]12 | inactive | inactive |

Further lines, with some results ahead:

| inhibition (Cavia porcellus [2]) | SMILES | Activity (Cavia porcellus [1]) |
| --- | --- | --- |
| inactive | COC(=O)/C=C/[C@H]1CC[C@H]2[C@@H]3CC[C@H]4C[C@@H](O)CC[C@]4(C)[C@H]3CC[C@]12C | inactive |
| inactive | C[C@]12CC[C@H]3[C@@H](CCC4=C[C@@H](O)CC[C@@]43C)[C@@H]1CC[C@@H]2/C=C\C#N | inactive |
| inactive | C[C@]12CC[C@H](O)C[C@H]1CC[C@@H]1[C@@H]2CC[C@]2(C)[C@@H](/C=C/C#N)CC[C@@H]12 | inactive |
| inactive | C[C@]12CC[C@H]3[C@@H](CCC4=C[C@@H](O)CC[C@@]43C)[C@@H]1CC[C@@H]2/C=C/C#N | inactive |
